This is an account of results in ChEMBL document CHEMBL1153041, “Design, synthesis and biological evaluation of 2H-benzo[b][1,4] oxazine derivatives as hypoxia targeted compounds for cancer therapeutics” (Bioorg Med Chem Lett, 2009).

Each structure is given as a SMILES string. The source made the active and inactive calls. No cut-off for these calls is given here.

For assay [1], the system named is HepG2. Description: Cytotoxicity against human HepG2 cells in hypoxic condition after 48 hrs by MTT assay. Type of assay: functional, cell-based. The procedure, abridged: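 HepG2 cells (passage 2, RPMI 1640 + 10% FBS) given drug or 0.1% DMSO vehicle in log phase. 22 h normoxia, then 2 h hypoxia (1% O2, 5% CO2, 94% N2, 37 °C) in a glove chamber checked by methylene blue indicator, then 24 h reoxygenation. MTT read at 48 h; parallel normoxic duplicate plate.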
For orientation: Tetrazolium assays rely on reduction of a dye to a coloured formazan, in cell work by metabolically active cells.

Assay [2] has as its system HepG2. Description: Cytotoxicity against human HepG2 cells assessed as cell survival under normoxic condition at 50 uM after 24 hrs by clonogenic assay relative to control. To be noted: HepG2, 24 h, read-out: Survival. Type of assay: functional. Put shortly:
(§1)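 HepG2 in RPMI 1640 + 10% FBS, 3.5 × 10^3 cells/well, allowed 24 h growth at 37 °C. Vehicle (0.1% DMSO) or drug then applied, with 10 days incubation under normoxia (5% CO2, 37 °C). Fixed in 10% acetic acid, stained with crystal violet. Colonies >50 μm were counted visually in three random 1-mm × 1-mm grids, relative to controls; Mann–Whitney test.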

In assay [3] the test system is HepG2. The experiment in a line: Cytotoxicity against human HepG2 cells assessed as assessed as cell survival under hypoxic condition at 50 uM after 24 hrs by clonogenic assay. Type of assay: functional. To be noted: HepG2, 24 h, read-out: Survival. Put shortly: (§2)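 HepG2 in RPMI 1640 + 10% FBS, 3.5 × 10^3 cells/well, grown 24 h at 37 °C normoxic, then exposed to vehicle (0.1% DMSO) or drug. Hypoxia 1% O2/5% CO2/94% N2 at 37 °C for 5 h in glove chamber, then reoxygenated (5% CO2, 37 °C) for the rest of 10 days. Acetic acid fixation, crystal violet stain. Colonies >50 μm counted in three random 1-mm grids, expressed relative to controls; Mann–Whitney test.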

Assay [4] relates to HepG2. The experiment in a line: Down regulation of hypoxia inducible HIF1alpha gene expression in human HepG2 cells at 20 uM by RT-PCR. The assay is classed as functional, cell-based. The procedure, abridged:
(§3)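 Total RNA extracted with TRIzol, then quantitative RT-PCR: 50 °C 2 min, 95 °C 10 min, 40 cycles of 95 °C 15 s / 60 °C 1 min, with melting curves. Ct normalized to GAPDH; treated-minus-control ΔCt converted by 2^ to relative expression.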

For assay [5], the system named is HepG2. Description: Down regulation of hypoxia inducible P21 gene expression in human HepG2 cells at 20 uM by RT-PCR. Type of assay: functional, cell-based. The procedure, abridged: as §3
For assay [6], the system named is HepG2. Description: Down regulation of hypoxia inducible VEGF gene expression in human HepG2 cells at 20 uM by RT-PCR. The assay is classed as functional, cell-based. Put shortly: as §3
Assay [7] concerns HepG2. Description: Cytotoxicity against human HepG2 cells assessed as cell survival under normoxic condition at 25 uM after 24 hrs by clonogenic assay relative to control. Type of assay: functional. The following applies: HepG2, 24 h, read-out: Survival. The procedure, abridged:
as §1

Assay [8] concerns HepG2. Description: Cytotoxicity against human HepG2 cells assessed as cell survival under normoxic condition assessed as cell survival at 100 uM after 24 hrs by clonogenic assay relative to control. The assay is classed as functional. To be noted: HepG2, 24 h, read-out: Survival. The procedure, abridged: as §1
Assay [9] relates to HepG2. The experiment in a line: Cytotoxicity against human HepG2 cells assessed as cell survival under hypoxic condition at 25 uM after 24 hrs by clonogenic assay relative to control. The assay is classed as functional. The following applies: HepG2, 24 h, read-out: Survival. Put shortly:
as §2

Assay [10] concerns HepG2. Description: Cytotoxicity against human HepG2 cells assessed as cell survival under hypoxic condition at 100 uM after 24 hrs by clonogenic assay relative to control. The following applies: HepG2, 24 h, read-out: Survival. Type of assay: functional. Put shortly:
as §2

Assay [11] relates to HepG2. The experiment in a line: Cytotoxicity against human HepG2 cells assessed as cell survival under hypoxic condition at 400 uM after 24 hrs by clonogenic assay relative to control. The assay is classed as functional, cell-based. The following applies: in the assay text read “normoxic” for “hypoxic”.
Assay [12] concerns HepG2. The experiment in a line: Cytotoxicity against human HepG2 cells in normoxic condition after 48 hrs by MTT assay. Type of assay: functional, cell-based. The procedure, abridged:
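HepG2 cells (passage 2 from frozen stock) in RPMI 1640 with 10% FBS, dosed during log-phase growth with drug or vehicle (0.1% DMSO). Normoxic incubation at 37 °C, 5% CO2 for 48 h, then MTT read-out. Duplicate plates split from the same stock cells.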

For assay [13], the system named is HepG2. Description: Cytotoxicity against human HepG2 cells assessed as cell survival under hypoxic condition at 10 uM after 24 hrs by clonogenic assay. The assay is classed as functional. The following applies: HepG2, 24 h, read-out: Survival. Put shortly:
as §2

In assay [14] the test system is HepG2. The experiment in a line: Cytotoxicity against human HepG2 cells assessed as cell survival under normoxic condition at 10 uM […] by clonogenic assay relative to control. The following applies: read-out: Survival. Type of assay: functional. Put shortly:
as §1

[15] abbreviates: Homo sapiens, HepG2, 48 h, read-out: IC50.

For the molecule `Cc1ccc2c(c1)N=C(c1ccc(Cl)cc1)CO2`, the half-maximal inhibitory concentration (IC50) in assay [1] (setting [15]) is 87 µM. For the same molecule, the viability at 50 µM in [2] was 3%; in [3], -65%. The outcome in [4], in assay [5] and in assay [6] was Active. In addition, the viability at 25 µM in assay [7] was 5%; in [9], -31%. Also, the viability at 100 µM in assay [8] was 10%; in assay [10], -90%. Further, the Activity result in [11] was “Not toxic”.
On to `c1ccc(C2=Nc3ccccc3OC2)cc1`, for which the IC50 in assay [12] (setting [15]) turned out to be 87 µM; in assay [1] (setting [15]), 10 µM. Also, in assay [13], the viability at 10 µM is -71%.
As for `Cc1ccc2c(c1)N=C(c1ccc(F)cc1)CO2`, the IC50 result in assay [12] (hepg2) and in [1] (hepg2) was “Not Active” throughout.
Turning to `Clc1ccc2c(c1)N=C(c1ccccc1)CO2`, the IC50 in assay [12] (setting [15]) is 78 µM; in [1] (setting [15]) it was 30 µM.
On to `Clc1ccc(C2=Nc3ccc(Cl)cc3OC2)cc1`, for which the IC50 in assay [12] (setting [15]) turned out to be 88 µM; in assay [1] (setting [15]), 28 µM.
As for `O=[N+]([O-])c1ccc2c(c1)N=C(c1ccc(Cl)cc1)CO2`, the figures for the IC50 in assay [12] (setting [15]) and in assay [1] (setting [15]) were 78 µM and 20 µM, respectively. Also, the viability at 10 µM in [14] was 10%; in assay [13], -28%. Moreover, the viability at 50 µM in assay [2] is -11%; in assay [3], -83%.
`Cc1ccc(C2=Nc3ccc(Cl)cc3OC2)cc1`: the IC50 entry was “Not Active” in assay [12] (hepg2) and 10 µM in assay [1] (setting [15]).
Taken in the same sequence, the figures for `Cc1ccc(C2=Nc3cc(F)ccc3OC2)cc1` were “Not Active” and 100 µM.

As a reminder, the IC50 is the concentration that gives 50% inhibition.
